Assay results as given in ChEMBL document CHEMBL4689842, “EUbOPEN Chemogenomics Library wave 1” (2021).

Test system: Fibroblast
Test: Multiplex assay against human fibroblast
Type: toxicity, cell-based
How it was run: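 Hoechst33342, BioTracker Green Microtubule Cytoskeleton Dye, MitoTracker Red and Annexin V Alexa Fluor 680 were added to live cells at seeding, and imaging on a CQ1 microscope at 37°C and 5% CO2 followed compound addition. Gating by CellPathfinder machine learning separated cells into Hoechst high-intensity objects or normal cells, then normal cells into healthy, pyknosed or fragmented nuclei, then pyknosed cells into mitotic or apoptotic. Per cents of healthy-nucleus cells are reported for the tubulin, mitochondrial-mass and membrane-permeability phenotypes.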

[1] = 12 h, 1 µM, compound concentration 1 uM, replicate 1
[2] = 12 h, 1 µM, compound concentration 1 uM, replicate 2
[3] = 12 h, 10 µM, compound concentration 10 uM, replicate 1
[4] = 12 h, 10 µM, compound concentration 10 uM, replicate 2
[5] = 24 h, 1 µM, compound concentration 1 uM, replicate 1
[6] = 24 h, 1 µM, compound concentration 1 uM, replicate 2
[7] = 24 h, 10 µM, compound concentration 10 uM, replicate 1
[8] = 24 h, 10 µM, compound concentration 10 uM, replicate 2
[9] = 48 h, 1 µM, compound concentration 1 uM, replicate 1
[10] = 48 h, 1 µM, compound concentration 1 uM, replicate 2
[11] = 48 h, 10 µM, compound concentration 10 uM, replicate 1
[12] = 48 h, 10 µM, compound concentration 10 uM, replicate 2

Cc1ccc(C(=O)Nc2cccc(C(F)(F)F)c2)cc1Nc1nc(-c2cccnc2)nc2c1cnn2C
Population Apoptotic (%) [1]: 61% | Population Fragmented Nuclei (%) [1]: 34% | Population Healthy Nuclei (%) [1]: 29% | Population Hoechst High Intensity Objects (%) [1]: 10% | Population Membrane Permeable-Phenotype (%) [1]: 28% | Population Mitochondria Different-Phenotype (%) [1]: 3% | Population Mitotic Cells (%) [1]: 38% | Population Normal (%) [1]: 89% | Population Pyknosed Nuclei (%) [1]: 35% | Population Tubulin-Different-Phenotype (%) [1]: 53% | Total Cell Count [1]: 122 | Population Apoptotic (%) [2]: 50% | Population Fragmented Nuclei (%) [2]: 14% | Population Healthy Nuclei (%) [2]: 73% | Population Hoechst High Intensity Objects (%) [2]: 3% | Population Membrane Permeable-Phenotype (%) [2]: 6% | Population Mitochondria Different-Phenotype (%) [2]: 25% | Population Mitotic Cells (%) [2]: 50% | Population Normal (%) [2]: 96% | Population Pyknosed Nuclei (%) [2]: 12% | Population Tubulin-Different-Phenotype (%) [2]: 14% | Total Cell Count [2]: 101 | Population Apoptotic (%) [3]: 65% | Population Fragmented Nuclei (%) [3]: 24% | Population Healthy Nuclei (%) [3]: 33% | Population Hoechst High Intensity Objects (%) [3]: 13% | Population Membrane Permeable-Phenotype (%) [3]: 34% | Population Mitochondria Different-Phenotype (%) [3]: 37% | Population Mitotic Cells (%) [3]: 34% | Population Normal (%) [3]: 86% | Population Pyknosed Nuclei (%) [3]: 41% | Population Tubulin-Different-Phenotype (%) [3]: 88% | Total Cell Count [3]: 121 | Population Apoptotic (%) [4]: 61% | Population Fragmented Nuclei (%) [4]: 18% | Population Healthy Nuclei (%) [4]: 42% | Population Hoechst High Intensity Objects (%) [4]: 8% | Population Membrane Permeable-Phenotype (%) [4]: 78% | Population Mitochondria Different-Phenotype (%) [4]: 92% | Population Mitotic Cells (%) [4]: 38% | Population Normal (%) [4]: 91% | Population Pyknosed Nuclei (%) [4]: 39% | Population Tubulin-Different-Phenotype (%) [4]: 100% | Total Cell Count [4]: 66 | Population Apoptotic (%) [5]: 66% | Population Fragmented Nuclei (%) [5]: 40% | Population Healthy Nuclei (%) [5]: 41% | Population Hoechst High Intensity Objects (%) [5]: 14% | Population Membrane Permeable-Phenotype (%) [5]: 19% | Population Mitochondria Different-Phenotype (%) [5]: 5% | Population Mitotic Cells (%) [5]: 33% | Population Normal (%) [5]: 85% | Population Pyknosed Nuclei (%) [5]: 17% | Population Tubulin-Different-Phenotype (%) [5]: 43% | Total Cell Count [5]: 142 | Population Apoptotic (%) [6]: 27% | Population Fragmented Nuclei (%) [6]: 12% | Population Healthy Nuclei (%) [6]: 72% | Population Hoechst High Intensity Objects (%) [6]: 3% | Population Membrane Permeable-Phenotype (%) [6]: 7% | Population Mitochondria Different-Phenotype (%) [6]: 29% | Population Mitotic Cells (%) [6]: 72% | Population Normal (%) [6]: 96% | Population Pyknosed Nuclei (%) [6]: 14% | Population Tubulin-Different-Phenotype (%) [6]: 16% | Total Cell Count [6]: 101 | Population Apoptotic (%) [7]: 85% | Population Fragmented Nuclei (%) [7]: 27% | Population Healthy Nuclei (%) [7]: 34% | Population Hoechst High Intensity Objects (%) [7]: 10% | Population Membrane Permeable-Phenotype (%) [7]: 42% | Population Mitochondria Different-Phenotype (%) [7]: 44% | Population Mitotic Cells (%) [7]: 14% | Population Normal (%) [7]: 89% | Population Pyknosed Nuclei (%) [7]: 37% | Population Tubulin-Different-Phenotype (%) [7]: 81% | Total Cell Count [7]: 124 | Population Apoptotic (%) [8]: 90% | Population Fragmented Nuclei (%) [8]: 26% | Population Healthy Nuclei (%) [8]: 11% | Population Hoechst High Intensity Objects (%) [8]: 20% | Population Membrane Permeable-Phenotype (%) [8]: 100% | Population Mitochondria Different-Phenotype (%) [8]: 75% | Population Mitotic Cells (%) [8]: 9% | Population Normal (%) [8]: 79% | Population Pyknosed Nuclei (%) [8]: 61% | Population Tubulin-Different-Phenotype (%) [8]: 100% | Total Cell Count [8]: 77 | Population Apoptotic (%) [9]: 42% | Population Fragmented Nuclei (%) [9]: 59% | Population Healthy Nuclei (%) [9]: 36% | Population Hoechst High Intensity Objects (%) [9]: 23% | Population Membrane Permeable-Phenotype (%) [9]: 15% | Population Mitochondria Different-Phenotype (%) [9]: 0% | Population Mitotic Cells (%) [9]: 57% | Population Normal (%) [9]: 76% | Population Pyknosed Nuclei (%) [9]: 4% | Population Tubulin-Different-Phenotype (%) [9]: 59% | Total Cell Count [9]: 189 | Population Apoptotic (%) [10]: 75% | Population Fragmented Nuclei (%) [10]: 65% | Population Healthy Nuclei (%) [10]: 32% | Population Hoechst High Intensity Objects (%) [10]: 22% | Population Membrane Permeable-Phenotype (%) [10]: 12% | Population Mitochondria Different-Phenotype (%) [10]: 3% | Population Mitotic Cells (%) [10]: 25% | Population Normal (%) [10]: 77% | Population Pyknosed Nuclei (%) [10]: 2% | Population Tubulin-Different-Phenotype (%) [10]: 63% | Total Cell Count [10]: 231 | Population Apoptotic (%) [11]: 66% | Population Fragmented Nuclei (%) [11]: 45% | Population Healthy Nuclei (%) [11]: 38% | Population Hoechst High Intensity Objects (%) [11]: 21% | Population Membrane Permeable-Phenotype (%) [11]: 40% | Population Mitochondria Different-Phenotype (%) [11]: 18% | Population Mitotic Cells (%) [11]: 33% | Population Normal (%) [11]: 78% | Population Pyknosed Nuclei (%) [11]: 16% | Population Tubulin-Different-Phenotype (%) [11]: 88% | Total Cell Count [11]: 165 | Population Apoptotic (%) [12]: 60% | Population Fragmented Nuclei (%) [12]: 56% | Population Hoechst High Intensity Objects (%) [12]: 25% | Population Membrane Permeable-Phenotype (%) [12]: 14% | Population Mitochondria Different-Phenotype (%) [12]: 64% | Population Mitotic Cells (%) [12]: 40% | Population Normal (%) [12]: 74% | Population Pyknosed Nuclei (%) [12]: 4% | Population Tubulin-Different-Phenotype (%) [12]: 95% | Total Cell Count [12]: 146
